Results on one molecule are retold here after ChEMBL document CHEMBL4028900, “Design of Novel 3-Pyrimidinylazaindole CDK2/9 Inhibitors with Potent In Vitro and In Vivo Antitumor Efficacy in a Triple-Negative Breast Cancer Model” (J Med Chem, 2017).

Data set [1] is described as follows: Plasma concentration in BALB/c mouse at 2.5 mg/kg, iv at […] by LC/MS-MS analysis. Format: ADME, organism-based.
Data set [2] has as its system 4T1. The data set can be described thus: Antitumor activity against mouse 4T1 cells allografted in iv dosed Balb/C mouse assessed as tumor growth inhibition administered every 3 days for 21 days measured 2 times for every week during dosing. Format: functional, organism-based. The gist of the method:
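4T1 cells were grown in RPMI-1640 with 10% FBS, pyruvate and NEAA at 37 °C and 5% CO2. Female Balb/C mice received 1×10^6 cells into the second mammary fat pad. At about 100 mm3, mice were grouped five per group and dosed by tail vein in 200 µL (PBS diluent) every three days for 21 days. Tumor volume (L×B²/2, caliper) and body weight were taken twice weekly. The experiment was repeated twice.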

The nature of data set [3]: Plasma concentration in BALB/c mouse at 5 mg/kg, ip at 0.25 hrs by LC/MS-MS analysis. Format: ADME, organism-based.
Data set [4] in a line: AUC (0 to t) in BALB/c mouse at 5 mg/kg, ip by LC/MS-MS analysis. Format: ADME, organism-based. The conditions noted are these: in vivo.
The subject of data set [5] is Mus musculus. The experiment in a line: Half life in BALB/c mouse at 5 mg/kg, ip by LC/MS-MS analysis. Format: ADME, organism-based. The conditions noted are these: in vivo.
For data set [6], the system named is Mus musculus. The experiment in a line: Clearance in BALB/c mouse at 5 mg/kg, ip by LC/MS-MS analysis. Format: ADME, organism-based. The conditions noted are these: in vivo.
Data set [7] in a line: Plasma concentration in BALB/c mouse at 5 mg/kg, ip at 2 hrs by LC/MS-MS analysis. Format: ADME, organism-based.
Data set [8] can be described thus: Initial concentration in BALB/c mouse at 2.5 mg/kg, iv by LC/MS-MS analysis. As to conditions: in vivo. Format: ADME, organism-based.
Data set [9] relates to Mus musculus. The data set can be described thus: AUC (0 to infinity) in BALB/c mouse at 5 mg/kg, ip by LC/MS-MS analysis. Format: ADME, organism-based. Also noted: dose 5 mg/kg, route intraperitoneal, time infinity. As to conditions: in vivo.
Data set [10] relates to Mus musculus. The experiment in a line: Volume of distribution in BALB/c mouse at 5 mg/kg, ip by LC/MS-MS analysis. The conditions noted are these: in vivo. Format: ADME, organism-based.
Data set [11] is described as follows: Half life in BALB/c mouse at 2.5 mg/kg, iv by LC/MS-MS analysis. The conditions noted are these: in vivo. Format: ADME, organism-based.
A short description of data set [12]: Plasma concentration in BALB/c mouse at 2.5 mg/kg, iv at 1 hr by LC/MS-MS analysis. Format: ADME, organism-based.
Data set [13] in a line: Clearance in BALB/c mouse at 2.5 mg/kg, iv by LC/MS-MS analysis. Format: ADME, organism-based. As to conditions: in vivo.
Data set [14] is described as follows: Plasma concentration in BALB/c mouse at 5 mg/kg, ip at 0.5 hrs by LC/MS-MS analysis. Format: ADME, organism-based.
Data set [15] in a line: Plasma concentration in BALB/c mouse at 2.5 mg/kg, iv at 2 hrs by LC/MS-MS analysis. Format: ADME, organism-based.
Data set [16] can be described thus: Plasma concentration in BALB/c mouse at 5 mg/kg, ip at 4 hrs by LC/MS-MS analysis. Format: ADME, organism-based.
Data set [17] in a line: Volume of distribution in BALB/c mouse at 2.5 mg/kg, iv by LC/MS-MS analysis. As to conditions: in vivo. Format: ADME, organism-based.
Data set [18] can be described thus: AUC (0 to infinity) in BALB/c mouse at 2.5 mg/kg, iv by LC/MS-MS analysis. Format: ADME, organism-based. Set-up: dose 2.5 mg/kg, time infinity, route intravenous. The conditions noted are these: in vivo.
Data set [19] is described as follows: Plasma concentration in BALB/c mouse at 2.5 mg/kg, iv at 0.5 hrs by LC/MS-MS analysis. Format: ADME, organism-based.
Data set [20] is described as follows: Plasma concentration in BALB/c mouse at 5 mg/kg, ip at 1 hr by LC/MS-MS analysis. Format: ADME, organism-based.
The nature of data set [21]: AUC (0 to t) in BALB/c mouse at 2.5 mg/kg, iv by LC/MS-MS analysis. Format: ADME, organism-based. As to conditions: in vivo.
The nature of data set [22]: Plasma concentration in BALB/c mouse at 2.5 mg/kg, iv at 0.25 hrs by LC/MS-MS analysis. Format: ADME, organism-based.

A word on the AUC(0-t): it is exposure summed from dosing to a finite time, without extrapolation to infinity. As a reminder, the AUC is the area under the concentration-time curve, a measure of exposure. High values mean high exposure, low ones low exposure. Usually half-life stands for the time needed for the level to fall by half in the phase considered. A high value points to slow loss. A word on the clearance: it is the rate of elimination divided by the concentration. A lower clearance goes with a low capacity for elimination. By AUC(0-inf) is commonly meant total exposure, with the tail of the curve extrapolated. In turn, `Nc1nccc(-c2c[nH]c3ncc(-c4ccc(F)cc4)cc23)n1` returned a concentration at […] in data set [1] of 797 ng/mL. In addition, in [2], the TGI entry was “Dose-dependent effect”. In addition, the concentration at 0.25 h in data set [3] was 162 ng/mL; in data set [22], 311 ng/mL. Also, the AUC(0-t) in [4] is 244 ng·h/mL; in data set [21], 437 ng·h/mL. In data set [5], this molecule registered a t1/2 of 4.4 h. For the same molecule, the CL in [6] was 15 mL/min/kg. In addition, the results for the concentration at 2 h in [7] and in [15] were 59.1 ng/mL and 99.6 ng/mL, respectively. The molecule also registered a C0 in [8] of 1470 ng/mL. The molecule further came in with an AUC in data set [9] of 504.3 ng·h/mL. In addition, the Vd in data set [10] amounted to 63.6 L/kg; in [17], 11.3 L/kg. The half-life in data set [11] is 2.5 h. Moreover, the concentration at 1 h stood at 132 ng/mL in data set [12] and 61.6 ng/mL in [20]. The molecule also showed a clearance in [13] of 51.7 mL/min/kg. For the same molecule, the concentration at 0.5 h came to 73 ng/mL in [14] and 168 ng/mL in data set [19]. The molecule also returned a concentration at 4 h in data set [16] of 40.7 ng/mL. In [18], this molecule yielded an AUC(0-inf) of 795 ng·h/mL.
